# In ChEMBL document CHEMBL3734675, “Synthesis, antimycobacterial and antibacterial activity of fluoroquinolone derivatives containing an 3-alkoxyimino-4-(cyclopropylanimo)methylpyrrolidine moiety” (2015):
# Key:
# Format in all cases: functional
# Pseudomonas aeruginosa [1] = assay: Antibacterial activity against Pseudomonas aeruginosa 14-16 after 18 to 24 hrs by two-fold serial dilution method
# Procedure, shortened: (§1)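 Twofold serial dilution in agar media against Gram-positive and Gram-negative strains. Plates incubated at 35 °C for 18–24 h. MIC read as the lowest compound concentration giving complete inhibition of bacterial growth.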
# [2] = tested on: Staphylococcus epidermidis; assay: Antibacterial activity against methicillin-resistant Staphylococcus epidermidis 14-22 after 18 to 24 hrs by two-fold serial dilution method
# Procedure, shortened: (§2)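 Agar media, standard twofold serial dilution. MIC is the lowest concentration giving complete inhibition of bacterial growth after incubation at 35 °C for 18–24 h. Ciprofloxacin and levofloxacin were run as comparators.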
# Klebsiella pneumoniae [3] = assay: Antibacterial activity against extended-spectrum beta-lactamase producing Klebsiella pneumoniae 14-17 after 18 to 24 hrs by two-fold serial dilution method; procedure, shortened: as §1
# Staphylococcus aureus [4] = assay: Antibacterial activity against methicillin-resistant Staphylococcus aureus 14-4 after 18 to 24 hrs by two-fold serial dilution method; procedure, shortened: as §2
# Enterococcus faecalis [5] = assay: Antibacterial activity against Enterococcus faecalis 14-1 after 18 to 24 hrs by two-fold serial dilution method; procedure, shortened: as §1
# Klebsiella pneumoniae [6] = assay: Antibacterial activity against extended-spectrum beta-lactamase producing Klebsiella pneumoniae 14-19 after 18 to 24 hrs by two-fold serial dilution method; procedure, shortened: as §1
# Staphylococcus aureus [7] = assay: Antibacterial activity against methicillin-resistant Staphylococcus aureus 14-5 after 18 to 24 hrs by two-fold serial dilution method; procedure, shortened: as §2
# Enterococcus faecium [8] = assay: Antibacterial activity against Enterococcus faecium 14-6 after 18 to 24 hrs by two-fold serial dilution method; procedure, shortened: as §1
# Enterococcus faecalis [9] = assay: Antibacterial activity against Enterococcus faecalis 14-2 after 18 to 24 hrs by two-fold serial dilution method; procedure, shortened: as §1
# Escherichia coli [10] = assay: Antibacterial activity against extended-spectrum beta-lactamase producing Escherichia coli 14-1 after 18 to 24 hrs by two-fold serial dilution method; procedure, shortened: as §1
# Enterococcus faecium [11] = assay: Antibacterial activity against Enterococcus faecium 14-2 after 18 to 24 hrs by two-fold serial dilution method; procedure, shortened: as §1
# [12] = tested on: Staphylococcus epidermidis; assay: Antibacterial activity against methicillin-resistant Staphylococcus epidermidis 14-37 after 18 to 24 hrs by two-fold serial dilution method; procedure, shortened: as §2
# [13] = tested on: Staphylococcus epidermidis; assay: Antibacterial activity against methicillin-resistant Staphylococcus epidermidis 14-21 after 18 to 24 hrs by two-fold serial dilution method; procedure, shortened: as §2
# Staphylococcus aureus [14] = assay: Antibacterial activity against methicillin-sensitive Staphylococcus aureus 14-1 after 18 to 24 hrs by two-fold serial dilution method; procedure, shortened: as §1
# [15] = tested on: Staphylococcus epidermidis; assay: Antibacterial activity against methicillin-resistant Staphylococcus epidermidis 14-39 after 18 to 24 hrs by two-fold serial dilution method; procedure, shortened: as §2
# Escherichia coli [16] = assay: Antibacterial activity against extended-spectrum beta-lactamase producing Escherichia coli 14-2 after 18 to 24 hrs by two-fold serial dilution method; procedure, shortened: as §1
# Staphylococcus aureus [17] = assay: Antibacterial activity against methicillin-sensitive Staphylococcus aureus 14-4 after 18 to 24 hrs by two-fold serial dilution method; procedure, shortened: as §1
# Streptococcus pneumoniae = assay: Antibacterial activity against methicillin-resistant Streptococcus pneumoniae ATCC 19615 after 18 to 24 hrs by two-fold serial dilution method; procedure, shortened: as §2
# Klebsiella pneumoniae [18] = assay: Antibacterial activity against Klebsiella pneumoniae 14-1 after 18 to 24 hrs by two-fold serial dilution method; procedure, shortened: as §1
# Pseudomonas aeruginosa [19] = assay: Antibacterial activity against Pseudomonas aeruginosa 14-15 after 18 to 24 hrs by two-fold serial dilution method; procedure, shortened: as §1
# Enterococcus faecium [20] = assay: Antibacterial activity against Enterococcus faecium 14-5 after 18 to 24 hrs by two-fold serial dilution method; procedure, shortened: as §1
# Klebsiella pneumoniae [21] = assay: Antibacterial activity against extended-spectrum beta-lactamase producing Klebsiella pneumoniae 14-18 after 18 to 24 hrs by two-fold serial dilution method; procedure, shortened: as §1
# Klebsiella pneumoniae [22] = assay: Antibacterial activity against Klebsiella pneumoniae 14-3 after 18 to 24 hrs by two-fold serial dilution method; procedure, shortened: as §1
# Escherichia coli [23] = assay: Antibacterial activity against Escherichia coli 14-1 after 18 to 24 hrs by two-fold serial dilution method; procedure, shortened: as §1
# Staphylococcus aureus [24] = assay: Antibacterial activity against Staphylococcus aureus CMCC 26003 after 18 to 24 hrs by two-fold serial dilution method; procedure, shortened: as §1
# Escherichia coli [25] = assay: Antibacterial activity against Escherichia coli 14-2 after 18 to 24 hrs by two-fold serial dilution method; procedure, shortened: as §1
# [26] = tested on: Staphylococcus epidermidis; assay: Antibacterial activity against methicillin-sensitive Staphylococcus epidermidis 14-2 after 18 to 24 hrs by two-fold serial dilution method; procedure, shortened: as §1
# Pseudomonas aeruginosa [27] = assay: Antibacterial activity against Pseudomonas aeruginosa ATCC 27853 after 18 to 24 hrs by two-fold serial dilution method; procedure, shortened: as §1
# Escherichia coli [28] = assay: Antibacterial activity against Escherichia coli ATCC 25922 after 18 to 24 hrs by two-fold serial dilution method; procedure, shortened: as §1
# Klebsiella pneumoniae [29] = assay: Antibacterial activity against Klebsiella pneumoniae 14-4 after 18 to 24 hrs by two-fold serial dilution method; procedure, shortened: as §1
# Klebsiella pneumoniae [30] = assay: Antibacterial activity against Klebsiella pneumoniae 14-2 after 18 to 24 hrs by two-fold serial dilution method; procedure, shortened: as §1
# Pseudomonas aeruginosa [31] = assay: Antibacterial activity against Pseudomonas aeruginosa 14-14 after 18 to 24 hrs by two-fold serial dilution method; procedure, shortened: as §1
# Staphylococcus aureus [32] = assay: Antibacterial activity against methicillin-sensitive Staphylococcus aureus 14-3 after 18 to 24 hrs by two-fold serial dilution method; procedure, shortened: as §1
# Pseudomonas aeruginosa [33] = assay: Antibacterial activity against Pseudomonas aeruginosa 14-9 after 18 to 24 hrs by two-fold serial dilution method; procedure, shortened: as §1
SMILES,MIC [2] [µg/mL],MIC (Staphylococcus aureus [4]) [µg/mL],MIC (Enterococcus faecalis [5]) [µg/mL],MIC (Klebsiella pneumoniae [6]) [µg/mL],MIC (Enterococcus faecium [8]) [µg/mL],MIC (Enterococcus faecalis [9]) [µg/mL],MIC (Enterococcus faecium [11]) [µg/mL],MIC [12] [µg/mL],MIC [13] [µg/mL],MIC (Staphylococcus aureus [14]) [µg/mL],MIC [15] [µg/mL],MIC (Staphylococcus aureus [17]) [µg/mL],MIC (Klebsiella pneumoniae [18]) [µg/mL],MIC (Enterococcus faecium [20]) [µg/mL],MIC (Klebsiella pneumoniae [22]) [µg/mL],MIC (Staphylococcus aureus [24]) [µg/mL],MIC [26] [µg/mL],MIC (Escherichia coli [28]) [µg/mL],MIC (Klebsiella pneumoniae [29]) [µg/mL],MIC (Klebsiella pneumoniae [30]) [µg/mL],also measured
O=C(O)c1cn(C2CC2)c2nc(N3C/C(=N/OCc4ccccc4)C(CNC4CC4)C3)c(F)cc2c1=O (stereo unspecified),16,> 128,64,128,8,1,16,16,16,8,32,8,64,32,128,< 0.008,64,4,> 128,64,MIC (Pseudomonas aeruginosa [1]): 64 µg/mL; MIC (Klebsiella pneumoniae [3]): 128 µg/mL; MIC (Staphylococcus aureus [7]): 16 µg/mL; MIC (Escherichia coli [10]): 32 µg/mL; MIC (Escherichia coli [16]): > 128 µg/mL; MIC (Streptococcus pneumoniae): 8 µg/mL; MIC (Pseudomonas aeruginosa [19]): 128 µg/mL; MIC (Klebsiella pneumoniae [21]): 128 µg/mL; MIC (Escherichia coli [23]): > 128 µg/mL; MIC (Escherichia coli [25]): > 128 µg/mL; MIC (Pseudomonas aeruginosa [27]): 64 µg/mL; MIC (Pseudomonas aeruginosa [31]): 64 µg/mL; MIC (Staphylococcus aureus [32]): 4 µg/mL; MIC (Pseudomonas aeruginosa [33]): 64 µg/mL
CC1(CNC2CC2)CN(c2nc3c(cc2F)c(=O)c(C(=O)O)cn3C2CC2)C/C1=N/OCc1ccccc1 (stereo unspecified),4,2,64,128,4,0.25,4,2,8,2,2,0.5,64,2,> 128,< 0.008,16,1,> 128,64,MIC (Pseudomonas aeruginosa [1]): 128 µg/mL; MIC (Klebsiella pneumoniae [3]): 128 µg/mL; MIC (Staphylococcus aureus [7]): 2 µg/mL; MIC (Escherichia coli [10]): 32 µg/mL; MIC (Escherichia coli [16]): > 128 µg/mL; MIC (Streptococcus pneumoniae): 0.5 µg/mL; MIC (Pseudomonas aeruginosa [19]): 128 µg/mL; MIC (Klebsiella pneumoniae [21]): 128 µg/mL; MIC (Escherichia coli [23]): > 128 µg/mL; MIC (Escherichia coli [25]): > 128 µg/mL; MIC (Pseudomonas aeruginosa [27]): 64 µg/mL; MIC (Pseudomonas aeruginosa [31]): 128 µg/mL; MIC (Staphylococcus aureus [32]): 0.5 µg/mL; MIC (Pseudomonas aeruginosa [33]): 64 µg/mL
O=C(O)c1cn(C2CC2)c2cc(N3CCNCC3)c(F)cc2c1=O [CIPROFLOXACIN],128,> 128,64,64,> 128,1,32,128,64,32,128,0.5,32,128,> 128,0.5,> 128,< 0.008,32,16,MIC (Pseudomonas aeruginosa [1]): 1 µg/mL; MIC (Klebsiella pneumoniae [3]): 0.5 µg/mL; MIC (Streptococcus pneumoniae): 2 µg/mL; MIC (Pseudomonas aeruginosa [19]): 1 µg/mL; MIC (Klebsiella pneumoniae [21]): 0.5 µg/mL; MIC (Pseudomonas aeruginosa [31]): 1 µg/mL
C[C@H]1COc2c(N3CCN(C)CC3)c(F)cc3c(=O)c(C(=O)O)cn1c23.C[C@H]1COc2c(N3CCN(C)CC3)c(F)cc3c(=O)c(C(=O)O)cn1c23.O [LEVOFLOXACIN],32,64,128,64,64,1,32,64,64,8,64,0.5,16,64,32,0.25,> 128,0.125,16,8,MIC (Staphylococcus aureus [7]): 8 µg/mL; MIC (Escherichia coli [10]): 4 µg/mL; MIC (Escherichia coli [16]): 8 µg/mL; MIC (Escherichia coli [23]): 8 µg/mL; MIC (Escherichia coli [25]): 8 µg/mL; MIC (Staphylococcus aureus [32]): 0.125 µg/mL; MIC (Pseudomonas aeruginosa [33]): 0.5 µg/mL
